ChEMBL document CHEMBL4118175, “Anti-allergic inflammatory components from Sanguisorba officinalis L” (Bioorg Med Chem Lett, 2018)
The source made the active and inactive calls. The calls are words filed in the database; no cut-off is given here.

Experiments:
RAW264.7 [1] = assay: Cytotoxicity against mouse RAW264.7 cells at 5 and 20 uM after 24 hrs by MTS assay; type: cell-based; details: raw264.7, 24 h
Method in brief: (§1)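 RBL-2H3 (seeded overnight) or RAW264.7 cells exposed to 5 and 20 µM samples for 24 h; viability by MTS; three independent experiments, mean ± SEM.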

RBL-2H3 [2] = assay: Anti-inflammatory activity in PMA/A23187-stimulated rat RBL2H3 cells assessed as reduction of beta-hexosaminidase secretion preincubated for 1 hr followed by PMA/A23187 stimulation for 1 hr using 4-nitrophenyl-N-acetyl-beta-D-glucosaminide substrate; type: functional, cell-based
Method in brief: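 After overnight plating, cells pretreated 1 h then stimulated with 30 ng/mL PMA plus 350 ng/mL A23187 for 1 h; supernatants collected for β-hexosaminidase detection; triplicate, mean ± SEM.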

RBL-2H3 [3] = assay: Anti-inflammatory activity in IgE sensitized and DNP-BSA-stimulated rat RBL2H3 cells assessed as reduction of IL4 secretion preincubated for 2 hrs followed by DNP-BSA stimulation for 18 hrs by ELISA; type: functional, cell-based
Method in brief: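 IgE-sensitized cells (overnight, 37 °C) pretreated with compounds 2 h, then challenged with 1 µg/mL DNP-BSA for 18 h; IL-4 in supernatant quantified by ELISA kit. Cells seeded in 48-well plates overnight; triplicate, mean ± SEM.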

RBL-2H3 [4] = assay: Anti-inflammatory activity in PMA/A23187-stimulated rat RBL2H3 cells assessed as reduction of IL4 secretion preincubated for 2 hrs followed by PMA/A23187 stimulation for 18 hrs by ELISA; type: functional, cell-based
Method in brief: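 Cells plated overnight, pretreated 2 h, then stimulated with 30 ng/mL PMA plus 350 ng/mL A23187 for 18 h; supernatant IL-4 by ELISA kit; triplicate, mean ± SEM.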

RAW264.7 [5] = assay: Anti-inflammatory activity in mouse RAW264.7 cells assessed as inhibition of LPS-induced TNF-alpha production at 20 uM preincubated for 2 hrs followed by LPS addition measured after 24 hrs by ELISA; type: functional, cell-based
Method in brief: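 Cells pretreated 2 h with compounds (20 µM) before LPS (500 ng/mL) for 24 h; supernatant TNF-α by ELISA kit; triplicate, mean ± SEM.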

RBL-2H3 [6] = assay: Cytotoxicity against rat RBL2H3 cells at 5 and 20 uM after 24 hrs by MTS assay; type: cell-based; details: rbl-2h3, 24 h; method in brief: as §1
RAW264.7 [7] = assay: Anti-inflammatory activity in mouse RAW264.7 cells assessed as reduction in LPS-stimulated COX2 protein expression at 20 uM preincubated for 2 hrs followed by LPS addition measured after 18 hrs by Western blot analysis; type: functional, cell-based
Method in brief: (§2)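 Pretreatment 2 h with samples (20 µM) then LPS 200 ng/mL for 18 h; COX-2 and iNOS protein by Western blot.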

[8] = molecular target: Transcription factor p65 (Mus musculus) (UniProt Q04207); assay: Inhibition of NFkappaB nuclear translocation in LPS-stimulated mouse RAW264.7 cells at 20 uM pretreated for 2 hrs followed by LPS-induction by DAPI-staining based immunofluorescence microscopic method; type: cell-based
Chain of Transcription factor p65 (Mus musculus) (Q04207 whole entry): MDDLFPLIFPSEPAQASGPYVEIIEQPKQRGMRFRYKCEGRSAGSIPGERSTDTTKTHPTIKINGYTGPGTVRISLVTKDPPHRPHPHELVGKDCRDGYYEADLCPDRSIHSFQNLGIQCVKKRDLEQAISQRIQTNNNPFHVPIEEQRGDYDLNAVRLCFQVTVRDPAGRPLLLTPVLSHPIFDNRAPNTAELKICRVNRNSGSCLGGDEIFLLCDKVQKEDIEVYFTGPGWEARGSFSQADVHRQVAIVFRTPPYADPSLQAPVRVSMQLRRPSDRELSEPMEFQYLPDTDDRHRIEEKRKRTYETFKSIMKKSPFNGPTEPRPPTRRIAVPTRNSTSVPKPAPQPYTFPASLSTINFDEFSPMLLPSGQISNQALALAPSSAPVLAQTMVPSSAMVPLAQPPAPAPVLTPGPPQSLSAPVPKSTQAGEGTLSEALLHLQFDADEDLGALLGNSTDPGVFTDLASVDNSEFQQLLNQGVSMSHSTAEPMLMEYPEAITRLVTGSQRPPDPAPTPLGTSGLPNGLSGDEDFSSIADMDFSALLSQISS
Method in brief: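 Cells in eight-well glass chambers preincubated 2 h with samples (20 µM) or Bay 11-7082 before LPS 1 µg/mL; immunostaining with polyclonal anti-p65 and Alexa Fluor 488 secondary to view nuclear translocation.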

RAW264.7 [9] = assay: Anti-inflammatory activity in mouse RAW264.7 cells assessed as inhibition of LPS-induced nitric oxide production preincubated for 2 hrs followed by LPS addition measured after 24 hrs by Griess method; type: functional, cell-based
Method in brief: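 Following 2 h sample pretreatment, LPS added for 24 h; supernatant NO read with Griess reagent; triplicate, mean ± SEM.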

RAW264.7 [10] = assay: Anti-inflammatory activity in mouse RAW264.7 cells assessed as reduction in LPS-stimulated iNOS protein expression at 20 uM preincubated for 2 hrs followed by LPS addition measured after 18 hrs by Western blot analysis; type: functional, cell-based; method in brief: as §2
[11] = molecular target: Transcription factor p65 (Homo sapiens) (UniProt Q04206); assay: Inhibition of PMA-induced NFkappaB P65 activation (unknown origin) expressed in human HEK293T cells transfected with pNF-kappaB-SEAP preincubated for 2 hrs followed by PMA stimulation measured after overnight incubation by NFkappaB reporter gene assay; type: cell-based
Chain of Transcription factor p65 (Homo sapiens) (Q04206 whole entry): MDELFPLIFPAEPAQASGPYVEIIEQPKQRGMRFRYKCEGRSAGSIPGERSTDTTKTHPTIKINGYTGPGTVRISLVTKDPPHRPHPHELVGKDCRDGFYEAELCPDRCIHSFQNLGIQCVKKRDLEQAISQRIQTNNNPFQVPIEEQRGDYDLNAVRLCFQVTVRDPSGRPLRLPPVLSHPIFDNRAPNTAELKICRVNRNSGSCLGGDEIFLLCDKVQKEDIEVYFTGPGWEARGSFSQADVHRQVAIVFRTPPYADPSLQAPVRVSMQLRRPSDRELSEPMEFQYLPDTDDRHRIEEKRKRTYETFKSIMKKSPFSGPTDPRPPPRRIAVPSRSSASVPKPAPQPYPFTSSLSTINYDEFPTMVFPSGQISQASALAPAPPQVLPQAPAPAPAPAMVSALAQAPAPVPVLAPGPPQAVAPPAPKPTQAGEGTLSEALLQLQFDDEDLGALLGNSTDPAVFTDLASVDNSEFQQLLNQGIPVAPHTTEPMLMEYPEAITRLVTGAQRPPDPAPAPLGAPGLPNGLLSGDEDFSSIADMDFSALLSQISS
Method in brief: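 293T cells carrying pNFκB-SEAP reporter plasmid, pretreated with samples then PMA-stimulated; NF-κB transcription read as SEAP; triplicate, mean ± SEM.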

SMILES | NFkappaB nuclear translocation inhibition (qualitative call) [8] | inhibition [11] | Activity (RAW264.7 [1]) | Activity (RBL-2H3 [2]) | Activity (RBL-2H3 [3]) | Activity (RBL-2H3 [4]) | Activity (RAW264.7 [5]) | Activity (RBL-2H3 [6]) | Activity (RAW264.7 [7]) | Activity (RAW264.7 [9]) | Activity (RAW264.7 [10])
C[C@@H]1CC[C@]2(C(=O)O[C@@H]3O[C@H](CO)[C@@H](O)[C@H](O)[C@H]3O)CC[C@]3(C)C(=CC[C@@H]4[C@@]5(C)C[C@@H](O)[C@@H](O)C(C)(C)[C@@H]5CC[C@]43C)[C@@H]2[C@]1(C)O |  |  | Non-Toxic | Active | Dose-dependent effect | Dose-dependent effect | Active | Non-Toxic |  |  | 
Cc1ccc(S(=O)(=O)/C=C/C#N)cc1 | Active |  |  |  |  |  |  |  |  |  | 
Cc1ccc(-c2cc(C(F)(F)F)nn2-c2ccc(S(N)(=O)=O)cc2)cc1 |  |  |  |  |  |  |  |  | Active |  | 
COc1cc2c(=O)oc3c(OC)c(OC)cc4c(=O)oc(c1O)c2c34 |  |  | Toxic |  |  |  |  | Toxic |  |  | 
C=CCc1ccc(O[C@@H]2O[C@H](CO[C@@H]3OC[C@@H](O)[C@H](O)[C@H]3O)[C@@H](O)[C@H](O)[C@H]2O)cc1 |  |  | Non-Toxic | Active | Dose-dependent effect | Dose-dependent effect | Active | Non-Toxic | Active | Active | Active

Now from value to compound, other results behind:

NFkappaB nuclear translocation inhibition (qualitative call) [8] | inhibition [11] | SMILES | Activity (RAW264.7 [1]) | Activity (RBL-2H3 [2]) | Activity (RBL-2H3 [3]) | Activity (RBL-2H3 [4]) | Activity (RAW264.7 [5]) | Activity (RBL-2H3 [6]) | Activity (RAW264.7 [7]) | Activity (RAW264.7 [9]) | Activity (RAW264.7 [10])
Active | Dose-dependent effect | CC(CCCC(C)(C)O)CCO[C@@H]1O[C@H](CO[C@@H]2O[C@@H](CO)[C@H](O)[C@H]2O)[C@@H](O)[C@H](O)[C@H]1O (stereo not given in full) | Non-Toxic | Active | Dose-dependent effect | Dose-dependent effect | Active | Non-Toxic | Active | Active | Active
Active | Dose-dependent effect | C[C@@H]1CC[C@]2(C(=O)O)CC[C@]3(C)C(=CC[C@@H]4[C@@]5(C)CC[C@H](O[C@@H]6OC[C@H](O)[C@H](O)[C@H]6O)C(C)(C)[C@@H]5CC[C@]43C)[C@@H]2[C@]1(C)O | Non-Toxic | Active | Dose-dependent effect | Dose-dependent effect | Active | Non-Toxic |  | Active | 
Active | Dose-dependent effect | CC1=C2C3=CC[C@@H]4[C@@]5(C)CC[C@H](O[C@@H]6OC[C@H](O)[C@H](O)[C@H]6O)C(C)(C)[C@@H]5CC[C@@]4(C)[C@]3(C)CC[C@@]2(C(=O)O[C@@H]2O[C@H](CO)[C@@H](O)[C@H](O)[C@H]2O)CC[C@H]1C | Non-Toxic | Active | Dose-dependent effect | Dose-dependent effect | Active | Non-Toxic | Active | Active | Active
